Activity calls are given as the source filed them. The rule behind the calls is not given here.
Experiments:
[1] = n-Octanol-PBS buffer partition coefficient, log D of the compound at 370 kBq after 3 mins at pH 7.4; format: physicochemical
Procedure, shortened: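 For log D, tubes containing n-octanol and PBS were vortexed 3 min at room temperature and centrifuged 5 min at 3000 rpm. Weighed samples of the octanol (100 μL) and buffer (500 μL) layers were counted. Log D is the log of the ratio of counts per gram, octanol to PBS.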

[2] = Displacement of [125I]IMPY from amyloid beta (1 to 42) fibrils after 2 hrs by gamma-counting analysis
Procedure, shortened: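 Competition binding with aggregated Aβ1-42 fibrils (60 nM final) and [125I]IMPY. Inhibitors were tested at 10⁻⁵–10⁻¹⁰ M (in ethanol) in 0.2 M PBS, pH 7.4, 1 mL, for 2 h at 37 °C with shaking. Nonspecific binding was defined with 1 μM IMPY. Bound ligand was collected by GF/B filtration and γ-counted. Ki was derived from IC50 via Cheng–Prusoff.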

Brain [3] = test: Ratio of drug uptake in brain at 2 mins to drug uptake in brain at 60 mins in ddY mouse at 370 kBq/100 ul, iv; format: ADME, organism-based; details: in vivo
Procedure, shortened: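 Tail-vein injection of 370 kBq/100 μL (saline, 5% EtOH) into male ddY mice (5 weeks, 20−22 g, n = 5). Brain excised at 2 and 60 min, weighed and γ-counted against diluted injectate. Uptake is %ID/g, and the ratio is brain at 2 min divided by brain at 60 min.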

Mus musculus [4] = species on record: Mus musculus; test: Binding affinity to amyloid beta plaques in transgenic C57BL6 mouse brain expressing APP Swedish mutant/PSEN1 at 370 kBq/100 ul after 1 hr by autoradiographic analysis; format: tissue-based; details: tested as the 18F-labelled form
Procedure, shortened: (§1)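 In vitro autoradiography on paraffin sections. Mouse: Tg C57BL6 APPswe/PSEN1 and wild-type, both 12 months old. Human: AD (person) and normal (person). Sections were deparaffinized through xylene and graded ethanol, held in PBS (0.2 M, pH 7.4) for 30 min, then incubated with tracer (370 kBq/100 μL) for 1 h at room temperature. Washes were 50% ethanol then water. Plates were exposed overnight. Plaques were confirmed by thioflavin-S or monoclonal Aβ1-42 antibody immunostaining.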

Mus musculus [5] = test: Binding affinity to amyloid beta plaque in transgenic C57BL6 mouse cortex expressing APP Swedish mutant at 40.7 MBq, iv after 30 mins by thioflavinS-staining method; format: functional, organism-based; design: dose or concentration left out as unconfirmed; details: tested as the 18F-labelled form
Procedure, shortened: (§2)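 Ex vivo: Tg2576 (C57BL6, APPsw) mice, 18 months old, and age-matched wild-type mice. Each received 40.7 MBq of tracer in 100 μL saline with 5% EtOH iv via the femoral vein and was decapitated 30 min later. Brains were frozen in dry ice and cut into 20 μm sections. Sections were exposed to an imaging plate for 8 h, then the same sections were stained with thioflavin-S.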

[6] = target: Amyloid-beta precursor protein (Homo sapiens) (UniProt P05067); test: Binding affinity to amyloid beta plaques in […] brain at 370 kBq/100 ul after 1 hr by autoradiographic analysis; details: tested as the 18F-labelled form; procedure, shortened: as §1
Chain of Amyloid-beta precursor protein (Homo sapiens) (P05067 whole entry): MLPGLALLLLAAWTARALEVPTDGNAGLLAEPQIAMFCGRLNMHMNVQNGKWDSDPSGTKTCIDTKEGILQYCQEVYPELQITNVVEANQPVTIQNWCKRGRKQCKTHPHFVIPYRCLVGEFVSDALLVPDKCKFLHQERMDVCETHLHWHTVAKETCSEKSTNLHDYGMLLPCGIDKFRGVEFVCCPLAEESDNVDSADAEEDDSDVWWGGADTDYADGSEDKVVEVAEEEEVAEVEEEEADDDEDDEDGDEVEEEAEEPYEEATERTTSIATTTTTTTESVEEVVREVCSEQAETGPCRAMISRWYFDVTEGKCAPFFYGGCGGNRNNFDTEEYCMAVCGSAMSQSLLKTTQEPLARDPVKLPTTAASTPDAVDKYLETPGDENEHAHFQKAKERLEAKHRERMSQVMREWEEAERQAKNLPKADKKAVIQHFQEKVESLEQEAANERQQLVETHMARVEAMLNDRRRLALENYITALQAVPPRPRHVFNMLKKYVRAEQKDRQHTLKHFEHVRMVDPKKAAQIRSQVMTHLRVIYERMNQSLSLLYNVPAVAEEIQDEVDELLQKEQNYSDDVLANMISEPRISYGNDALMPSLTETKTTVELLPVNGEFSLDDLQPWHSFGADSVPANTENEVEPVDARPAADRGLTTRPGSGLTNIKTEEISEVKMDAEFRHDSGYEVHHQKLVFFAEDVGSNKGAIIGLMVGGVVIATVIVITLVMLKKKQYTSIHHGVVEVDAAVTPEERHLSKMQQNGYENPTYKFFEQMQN

Mus musculus [7] = test: Binding affinity to amyloid beta plaque in transgenic C57BL6 mouse hippocampus expressing APP Swedish mutant at 40.7 MBq, iv after 30 mins by thioflavinS-staining method; format: functional, organism-based; design: dose or concentration left out as unconfirmed; details: tested as the 18F-labelled form; procedure, shortened: as §2
Mus musculus [8] = test: Binding affinity to amyloid beta plaque in transgenic C57BL6 mouse cortex expressing APP Swedish mutant/PSEN1 at 40.7 MBq, iv after 30 mins by autoradiographic analysis; format: functional, organism-based; details: 40.7 M, tested as the 18F-labelled form
Mus musculus [9] = species on record: Mus musculus; test: Binding affinity to amyloid beta plaques in transgenic C57BL6 mouse brain expressing APP Swedish mutant/PSEN1 at 370 kBq/100 ul after 1 hr by thioflavinS-staining method; format: tissue-based; details: tested as the 18F-labelled form; procedure, shortened: as §1
[10] = target: Amyloid-beta precursor protein (Homo sapiens) (UniProt P05067); test: Binding affinity to amyloid beta plaques in […] brain at 370 kBq/100 ul after 1 hr by immunohistochemical staining method; details: tested as the 18F-labelled form; procedure, shortened: as §1
Mus musculus [11] = test: Binding affinity to amyloid beta plaque in transgenic C57BL6 mouse hippocampus expressing APP Swedish mutant/PSEN1 at 40.7 MBq, iv after 30 mins by autoradiographic analysis; format: functional, organism-based; details: 40.7 M, tested as the 18F-labelled form
[12] = Displacement of [125I]TZDM from amyloid beta (1 to 40) fibrils
Brain [13] = test: Drug uptake in iv dosed ICR mouse brain; format: ADME, organism-based; details: in vivo
Brain [14] = test: Drug uptake in ddY mouse brain at 370 kBq/100 ul, iv assessed per organ at 60 mins by gamma-counting analysis; format: ADME, organism-based; details: in vivo, 1 h
Brain [15] = test: Drug uptake in ddY mouse brain at 370 kBq/100 ul, iv assessed per organ at 2 mins by gamma-counting analysis; format: ADME, organism-based; details: in vivo
Brain [16] = test: Drug uptake in ddY mouse brain at 370 kBq/100 ul, iv at 60 mins by gamma-counting analysis; format: ADME, organism-based; details: in vivo, 1 h
Procedure, shortened: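 Normal male ddY mice (5 weeks, 20−22 g, n = 5) received 370 kBq of tracer in 100 μL saline with 5% EtOH via tail vein. Mice were sacrificed at set times after injection, and organs were excised, weighed and γ-counted against diluted injectate aliquots. Values are %ID per gram, except stomach and intestine as %ID per organ, given as mean ± SD of 5 mice.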

## CN(C)c1ccc(-c2cc3cc(OCCOCCOCC[18F])ccc3o2)cc1
[1]
  logD at 0.05 h: 2.94
[2]
  Ki: 2 nM
Brain [3]
  Ratio: 1.03

## CN(C)c1ccc(-c2nc3cc(OCCOCCOCCF)ccc3o2)cc1
Mus musculus [4]
  Activity: Active
Mus musculus [5]
  Activity: Active
[2]
  Ki: 3.9 nM
[6]
  Activity: Active
Mus musculus [7]
  Activity: Active
Mus musculus [8]
  Activity: Active
Mus musculus [9]
  Activity: Active
[10]
  Activity: Active
Mus musculus [11]
  Activity: Active

## CN(C)c1ccc(-c2cc3ccc([125I])cc3o2)cc1
[12]
  Ki: 0.4 nM
Brain [13]
  Drug uptake: < 1.5 %ID

## CNc1ccc(-c2nc3cc(OCCOCCOCCF)ccc3o2)cc1
Mus musculus [4]
  Activity: Active
Mus musculus [5]
  Activity: Active
[2]
  Ki: 9.3 nM
[6]
  Activity: Active
Mus musculus [7]
  Activity: Active
Mus musculus [8]
  Activity: Active
Mus musculus [9]
  Activity: Active
[10]
  Activity: Active
Mus musculus [11]
  Activity: Active

## CN(C)c1ccc(-c2cc3cc([125I])ccc3o2)cc1
[12]
  Ki: 0.4 nM
Brain [13]
  Drug uptake: < 1.5 %ID

## CN(C)c1ccc(-c2nc3ccc([125I])cc3o2)cc1
[1]
  logD at 0.05 h: 2.09
[12]
  Ki: 0.8 nM
[2]
  Ki: 0.8 nM
Brain [3]
  Ratio: 1.13
Brain [14]
  Drug uptake: 1.26 %ID
Brain [15]
  Drug uptake: 1.43 %ID

## Oc1ccc(-c2cc3cc([125I])ccc3o2)cc1
[12]
  Ki: 0.4 nM
Brain [13]
  Drug uptake: < 1.5 %ID

## CNc1ccc(-c2cc3cc([125I])ccc3o2)cc1
[12]
  Ki: 0.4 nM
Brain [13]
  Drug uptake: < 1.5 %ID

## CNc1ccc(-c2cc3cc(OCCOCCOCC[18F])ccc3o2)cn1
[1]
  logD at 0.05 h: 3.11
[2]
  Ki: 2.4 nM
Brain [3]
  Ratio: 2.34

## CN(C)c1ccc(-c2cc3cc(OCCOCCOCC[18F])ccc3o2)cn1
[1]
  logD at 0.05 h: 2.32
[2]
  Ki: 1 nM
Brain [3]
  Ratio: 2.11

## CNc1ccc(-c2cc3cc(OCCOCCOCC[18F])ccc3o2)cc1
[1]
  logD at 0.05 h: 3.73
[2]
  Ki: 3.9 nM
Brain [3]
  Ratio: 2.11

## CNc1ccc(/C=C/c2ccc(OCCOCCOCC[18F])nc2)cc1 [FLORBETAPIR F 18]
[2]
  Ki: 2.87 nM
Brain [16]
  Drug uptake: 1.88 % ID/g
Brain [3]
  Ratio: 3.9

Source: ChEMBL document CHEMBL2176925, “Novel ¹⁸F-labeled benzoxazole derivatives as potential positron emission tomography probes for imaging of cerebral β-amyloid plaques in Alzheimer's disease” (J Med Chem, 2012)
